Experimental findings from ChEMBL document CHEMBL1151330, “Facile total synthesis and antimicrobial activity of the marine fatty acids (Z)-2-methoxy-5-hexadecenoic acid and (Z)-2-methoxy-6-hexadecenoic acid” (1998) are described below.

A value given as a limit tells only on which side of the number the result lay.

Common to all, as to format: functional
In one test the test system is Staphylococcus aureus. The experiment in a line: Antibacterial activity against Staphylococcus aureus ATCC 25923 after overnight incubation. The method, boiled down:
(§1)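 Broth microdilution per NCCLS: 200 µL of the α-methoxylated fatty acid in Mueller-Hinton broth, inoculated with 10⁵ CFU, incubated overnight at 37 °C. MIC taken as the highest dilution inhibiting growth, compared with an uninoculated chemical-control well. At least three separate experiments, each in duplicate.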

The test system of another test is Enterococcus faecalis. The test can be described thus: Antibacterial activity against Streptococcus faecalis group D ATCC 29212 after overnight incubation. The method, boiled down: as §1
Another test relates to Pseudomonas aeruginosa. The experiment in a line: Antibacterial activity against Pseudomonas aeruginosa ATCC 27853 after overnight incubation. In outline: as §1
The next test concerns Escherichia coli. The experiment in a line: Antibacterial activity against Escherichia coli ATCC 25922 after overnight incubation. The method, boiled down: as §1

Consider `CCCCCCCCC/C=C\CCCC(OC)C(=O)O` (configuration not stated), for which the MIC was 350 µM with Staphylococcus aureus, 350 µM against Enterococcus faecalis, above 200 µg/mL against Pseudomonas aeruginosa and above 200 µg/mL in the test on Escherichia coli.
Turning to `CCCCCCCCCC/C=C\CC[C@H](OC)C(=O)O`, the MIC against Staphylococcus aureus is 350 µM; against Enterococcus faecalis it was 350 µM; against Pseudomonas aeruginosa, above 200 µg/mL; in the test on Escherichia coli, above 200 µg/mL.
In the case of `CCCCCCCCCCCCCCC(OC)C(=O)O` (configuration not stated), the minimal inhibitory concentration (MIC) in the test with Staphylococcus aureus, against Enterococcus faecalis, against Pseudomonas aeruginosa and against Escherichia coli was above 100 µg/mL each time.

For orientation: MIC means the least concentration at which growth counts as inhibited. Read a low MIC as inhibition by little substance.
